Laboratory results taken from article PMC3286593 (Cancer Chemotherapy and Pharmacology, 2011).

What was measured:
[1] = tested on: NSCLC NCI-H460 xenograft models; settings: cited from earlier work
[2] = tested on: patients with advanced solid malignancies; assay: Phase I 3 + 3 dose escalation: MTD and dose-limiting toxicities; format: in vivo, human; settings: for Pemetrexed dose at MTD: q3w; for MTD of sunitinib: with pemetrexed 500 mg/m^2 q3w
Procedure, shortened: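 Open-label multicentre 3 + 3 escalation. […] A DLT was a grade 3/4 drug-related toxicity in cycle 1 (NCI CTCAE v3.0). MTD was the highest dose with 0/3 or ≤1/6 DLTs.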

[3] = tested on: patients with advanced solid malignancies; assay: Dose delays, dose reductions and relative dose intensity; format: in vivo, human; settings: for Cycles with dose reductions: Schedule 2/1
Procedure, shortened: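 Grade 3/4 toxicity attributed to either drug allowed intra-patient dose reduction at the investigator's discretion, up to 2 reductions per drug. […] Relative dose intensity was actual/intended dose intensity. Results were summarised descriptively per cycle and per patient.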

[4] = tested on: VEGFR and PDGFR phosphorylation; settings: cited from earlier work
[5] = tested on: patients with advanced solid malignancies; assay: Safety: adverse events; format: in vivo, human
NSCLC = settings: single-agent sunitinib on Schedule 4/2; cited from earlier work
[6] = NSCLC expansion cohort (n = 15)

## Nc1nc2[nH]cc(CCc3ccc(C(=O)N[C@@H](CCC(=O)O)C(=O)O)cc3)c2c(=O)[nH]1 [pemetrexed]
[1]
  Effect on antitumor activity of sunitinib: enhanced its antitumor activity
[2]; with sunitinib 37.5 mg/day CDD schedule
  Pemetrexed dose at MTD: 500 mg/m^2
[2]; with sunitinib 50 mg/day Schedule 2/1
  Pemetrexed dose at MTD: 500 mg/m^2
[3]; CDD schedule MTD
  Patients with a pemetrexed dose delay: 12 patients
  Patients with a pemetrexed dose reduction to 400 mg/m^2: 6 patients
[3]; NSCLC expansion cohort
  Cycles with pemetrexed dose reduction: 6 cycles
  Patients with at least one pemetrexed dose reduction to 400 mg/m^2: 3 patients
[3]
  Cycles with dose reductions: 3 cycles
[3]; original CDD schedule MTD
  Cycles with pemetrexed dose reduction: 13 cycles

## CCN(CC)CCNC(=O)c1c(C)[nH]c(/C=C2\C(=O)Nc3ccc(F)cc32)c1C [sunitinib]
[1]
  Tumor growth: decreased tumor growth
[4]
  Target plasma concentrations required to inhibit VEGFR and PDGFR phosphorylation: 50 to 100 ng/mL
[5]; CDD schedule at the MTD, one event of each in separate patients
  Serious AEs considered related to sunitinib treatment: febrile neutropenia (DLT), pancreatitis, pain, gastroenteritis, and muscular weakness
[5]; Schedule 2/1, all n = 1
  Serious AEs considered related to sunitinib treatment: febrile neutropenia (DLT), tumor perforation, and pyrexia
[2]; CDD schedule
  MTD of sunitinib: 37.5 mg/day
[2]; Schedule 2/1
  MTD of sunitinib: 50 mg/day
NSCLC
  ORR: 11.1%
[3]; CDD schedule MTD
  Patients with a sunitinib dose reduction to 25 mg: 12 patients
  Patients with at least one sunitinib dose delay: 12 patients
[3]; CDD schedule MTD, abdominal pain, seizure, thrombocytopenia
  Patients who discontinued sunitinib due to AEs: Three
[3]; [6]
  Cycles with sunitinib dose reductions: 22 cycles
  Patients with at least one sunitinib dose reduction to 25 mg: 7 patients
[3]
  Cycles with dose reductions: 6 cycles
[3]; original CDD schedule MTD cohort (n = 7)
  Cycles with sunitinib dose reductions: 23 cycles
